MEKK2mut PB1 HTS: signal of MEK5 binding to mutant human MEKK2 PB1 domain; hit rate 0.35% among 290,000; bead flow cytometry, Alexa488-MEK5 binding to MEKK2 mutant; AID 1530; percent response, % at 10 µM; in the data active = percent response above about 24%, passing the limit was not always enough
MEKK3 PB1 HTS: modulators (inhibitors or enhancers) of MEK5 binding to human MEKK3 PB1 domain | bead-based flow cytometry, Alexa488-MEK5 binding to MEKK3; actives lie on both sides; 0 = blocked by unlabeled MEK5, 100 = vehicle | AID 1529 | hit rate 1.4% among 290,000 | binding response (% of control), % at 10 µM;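 active = binding response more than 3 SD above or below the average of its plate-row segment, actives on both sides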;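 also: Alexa488 bead fluorescence after subtracting the streptavidin-only scavenger bead signal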
Target sequence (Q99759 whole entry, looked up, the tested form may be a part): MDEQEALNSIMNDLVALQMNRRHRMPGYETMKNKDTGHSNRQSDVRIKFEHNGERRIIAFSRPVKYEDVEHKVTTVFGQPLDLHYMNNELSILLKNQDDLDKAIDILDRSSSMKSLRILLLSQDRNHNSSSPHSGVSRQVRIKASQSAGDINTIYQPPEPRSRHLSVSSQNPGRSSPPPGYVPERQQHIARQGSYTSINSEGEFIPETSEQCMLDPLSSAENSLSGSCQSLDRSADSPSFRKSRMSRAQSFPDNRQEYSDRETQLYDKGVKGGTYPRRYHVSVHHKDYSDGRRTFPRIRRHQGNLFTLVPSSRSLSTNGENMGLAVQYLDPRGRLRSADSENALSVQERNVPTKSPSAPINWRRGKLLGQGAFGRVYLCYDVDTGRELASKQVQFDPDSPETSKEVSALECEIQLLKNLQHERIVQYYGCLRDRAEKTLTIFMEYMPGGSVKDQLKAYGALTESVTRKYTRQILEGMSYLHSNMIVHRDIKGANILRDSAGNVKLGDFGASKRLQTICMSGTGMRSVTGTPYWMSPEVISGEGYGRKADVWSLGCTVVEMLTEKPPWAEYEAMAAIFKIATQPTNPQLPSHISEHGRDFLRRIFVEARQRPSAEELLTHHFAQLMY
Arrestin-AP2 inh: inhibitors of human beta-arrestin and AP2 interaction | FITC-arrestin peptide / GST-AP2 beads, flow cytometry; AP2 beta2 appendage carries R879A mutation | inhibition, % at 10 µM | hit rate 0.31% among 340,000 | AID 504490;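 active = inhibition above a set limit, near 3 SD of compounds lacking own fluorescence, cut at about 54% in these data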;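 also: plate controls were DMSO wells for no effect and 5 µM unlabelled arrestin peptide for full effect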
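system = GST-tagged AP2 beta2-adaptin appendage (R879A) on 4 µm glutathione beads | reagent = FITC-labelled arrestin peptide probe, 50 nM final | schedule = compound with beads 12 min RT, then probe 1 h RT | signal = HyperCyt-sampled flow cytometry, FL1 channel, ex 488/em 535 nm | read-out = percent response from loss of bead-bound FITC fluorescence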
MEKK2 WT-MEK5: raises or lowers MEK5 binding to wildtype human MEKK2 PB1 domain | bead flow cytometry, Alexa488-MEK5 binding to MEKK2 WT; actives lie on both sides | hit rate 1.1% among 290,000 | binding response (% of control), % at 10 µM | AID 1531; in the data active = binding response below about 67% or above about 130%
MEKK2wt confirm: raises or lowers MEK5 binding to wildtype human MEKK2, retest. bead flow cytometry, Alexa488-MEK5 binding to MEKK2 WT; actives lie on both sides. shares compounds with MEKK3 PB1 HTS. hit rate 2.4% among 5,900. binding response (% of control), % at 10 µM; in the data active = binding response below about 16% or above about 210%; inactive = in between
MEKK2mut-MEK5: signal of MEK5 binding to mutant human MEKK2, retest | shares compounds with MEKK3 PB1 HTS | bead flow cytometry, Alexa488-MEK5 binding to MEKK2 mutant | percent response, % at 10 µM | hit rate 2% among 5,900 | AID 1893; in the data active = percent response mostly above about 71%, no sharp cut-off; inactive = mostly below about 38%;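 also: higher means compound restores mutant binding toward wildtype level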
MEKK3 confirm: confirmation of inhibitors of MEK5 binding to human MEKK3. shares compounds with MEKK3 PB1 HTS. bead flow cytometry, Alexa488-MEK5 binding to MEKK3; active compounds read low. binding response (% of control), % at 10 µM. hit rate 1.8% among 5,900. AID 1894;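 active = binding response below 72% of control, or above a set upper limit, though filed actives all read lower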;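 also: 100% = DMSO only wells and 0% = binding blocked by excess unlabeled MEK5; lower values mean stronger disruption of MEK5 binding to MEKK3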
Active calls of the source: *; . = no result shown; [ ] = remark or other dose. In the library only some 2.3% were active in any assay of this set; here they are far more common.

SMILES | MEKK2mut PB1 HTS | MEKK3 PB1 HTS | Arrestin-AP2 inh | MEKK2 WT-MEK5 | MEKK2wt confirm | MEKK2mut-MEK5 | MEKK3 confirm
CCCCOC(=O)c1ccc(NC(=O)C(=O)NCc2ccccn2)cc1 | 16 | 110 | -10 | 104 | . | . | .
CCCNC(=S)NC1CC2CCC(C1)N2Cc1ccccc1 (stereo not given) | -11 | 82*[inhibitor] | -12 | 88 | 101 | 1 | 98
O=C(COC(=O)/C=C/c1ccccc1Cl)NC1CCCCCC1 | -2 | 92 | 6 | 97 | . | . | .
CCN(CC)CCN(C(=O)c1ccc(S(=O)(=O)N(C)C2CCCCC2)cc1)c1nc2c(C)cccc2s1 | 19 | 107 | -12 | 133 | . | . | .
COc1ccccc1NC(=O)c1ccccc1C(=O)N(C)Cc1ccccc1 | . | . | 5 | . | . | . | .
O=C(Nc1nc2nccc(-c3ccccc3)n2n1)c1ccccc1 | 3 | 102 | 13 | 103 | . | . | .
CCC(=O)Nc1ccc(Cl)c(NC(=S)NC(=O)COc2ccc(Cl)cc2)c1 | -1 | 74*[inhibitor] | . | 97 | 103 | 3 | 103
COC1=C/C(=C/c2c(N)n3cc(C)sc3nc2=O)C=CC1=O | -4 | 91 | 25 | 92 | . | . | .
CCOc1ccc(N=Nc2c(C)noc2C)cc1 | -10 | 97 | 20 | 81 | . | . | .
COc1ccc(CN(Cc2cc3cccc(C)c3[nH]c2=O)C(=O)N(C)C)cc1 | 2 | 101 | 3 | 106 | . | . | .
CCCCn1c(N)c(N(CC(C)C)C(=O)C2CCN(S(=O)(=O)c3ccc(C)cc3C)CC2)c(=O)[nH]c1=O | . | . | 8 | . | . | . | .
C/C(=N\NC(=O)c1ccc(Br)cc1)C1C(=O)c2ccccc2C1=O | 3 | 103 | -50 | 105 | . | . | .
Nc1ccc(-c2nc3ccc(N)cc3[nH]2)cc1 | -17 | 69 | 8 | 73 | . | . | .
O=C(NCCCc1ccccc1)C1CCN(c2nnc(-n3cccc3)s2)CC1 | 3 | 104 | 15 | 105 | . | . | .
Cc1onc(-c2ccccc2Cl)c1C(=O)NCc1ccc2c(c1)cc(C)n2C | -8 | 59*[inhibitor] | 12 | 43*[inhibitor] | 93 | -3 | 99
CCSCCOC(=O)C1=C(C)N(C)C(=O)NC1c1ccc2c(c1)OCO2 (stereo not given) | 1 | 103 | 37 | 104 | . | . | .
CCOc1cc(CNCCCN2CCOCC2)cc(Br)c1OCc1ccccc1Cl | 78* | 114 | 33 | 199* | 173 | 33 | 105
COC(=O)c1ccnc(SCC(=O)c2ccccc2)c1 | 0 | 99 | 1 | 98 | . | . | .
Cc1cccc(NC(=S)NCCCN2CCOCC2)c1 | 1 | 138* | 5 | 112 | 101 | 3 | 104
NNc1nc2ccc(Cl)cc2s1 | 0 | 132* | -9 | 105 | 106 | 0 | 103
COc1ccc(NC(=O)Nc2nc3c(s2)CCCC3)cc1 | 2 | 136* | 9 | 109 | 107 | 11 | 105
Oc1ccccc1C=NCCN=Cc1ccccc1O | 2 | 104 | -7 | 93 | . | . | .
CC(=O)Nc1ccc(NC(=O)CSc2nnc(-c3ccco3)o2)cc1 | 1 | 129* | 4 | 112 | 95 | -25 | 93
COc1ccc(NS(=O)(=O)c2cccc(C(=O)NCc3cccnc3)c2)cc1 | . | . | 16 | . | . | . | .
CCN(CC)c1ccc2cc(-c3nc(-c4ccc(OC)cc4)cs3)c(=O)oc2c1 | 289* | 183* | . | 232* | 52 | -44 | 60*
CC(=O)Nc1ccc(S(=O)(=O)N(Cc2ccccc2)C(C)C)cc1 | -18 | 1.0*[inhibitor] | -9 | 1.0*[inhibitor] | 92 | -7 | 99
COc1ccc(NC(=S)N2CCNC(=O)C2CC(=O)Nc2cccc(Cl)c2C)cc1 (stereo not given) | -2 | 99 | -3 | 96 | . | . | .
O=C(COc1c(F)c(F)cc(F)c1F)NC(=O)NC1CCCC1 | -8 | 56*[inhibitor] | 14 | 60 | 101 | 5 | 100
CC(C(=O)NCCS(=O)(=O)c1ccc(Cl)cc1)S(=O)(=O)c1ccccc1 (stereo not given) | 8 | 152* | 12 | 139 | 106 | 4 | 102

Screening results deposited in PubChem by NMMLSC.
